Reference: the RNAGym collection of RNA variant scans (doi:10.1038/s41586-018-0170-7)

B1: tRNA (parent)
chain: GUUCCGUUGGCGUAAUGGUAACGCGUCUCCCUCCUAAGGAGAAGACUGCGGGUUCGAGUCCCGUACGGAACG

Variants of: B1
Experiment: yeast fitness, log relative to wild type (ln ratio); higher = fitter; tRNA-Arg(CCU), competitive growth, 37 C, 1 M NaCl
Outline: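 In BY4742 missing the chromosomal gene, a combinatorial tRNA-Arg(CCU) variant library was maintained on a HIS3 centromeric plasmid. Selection ran ~6.5 generations (~26.5 h) in SC-HIS 1M NaCl at 37 °C, following 4 generations in SC-HIS at 30 °C, with three outputs per input and variant counts by 125 bp paired-end Illumina sequencing. Fitness is the natural log of a genotype's generations relative to the wild type's, with generations taken as inverse-variance-weighted, OD-scaled log2 output/input frequency.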

Q: For ACUCCGUUGGCGUAAUGGUAACGCGUUUCCCUCCUAAGGAGAAGAUUGCGGGUUCGAGUCCCGUACGGGAUG, which “yeast fitness (ln)” value is on record?
A: -0.192

Q: With AGUCCGUUGGCGUAAUGGUAACGCGUCUCCCUCCUAAGGAGAAGAUUGCGGGUUCGAGUCCCGUAUGGGGCG as the variant, how does the “yeast fitness (ln)” value read?
A: -0.172

Q: With AGUCCAUUGGCGUAAUGGUAACGCGUUUCCCUCCUAAGGAGAAGACUGCGGGUUCGAGUCCCGUAUGGAUCG as the variant, how does the “yeast fitness (ln)” value read?
A: -0.234

Q: With GCUCCAUUGGCGUAAUGGUAACGCGUUUCCCUCCUAAGGAGACGACUGCGGGUUCGAGUCCCGUAUGGAACG as the variant, how does the “yeast fitness (ln)” value read?
A: -0.179

Q: For AUUCCUUUGGCGUAAUGGUAACGCGUCUCCCUCCUAAGGAGAAGAUUGCGGGUUCGAGUCCCGUACGGAGUG, which “yeast fitness (ln)” value is on record?
A: -0.227

Q: For AGUCCUUUGGCGUAAUGGUAACGCGUCUCCCUCCUAAGGAGACGACUGCGGGUUCGAGUCCCGUACGGGUCG, which “yeast fitness (ln)” value is on record?
A: -0.456

Q: With GGUCCAUUGGCGUAAUGGUAACGCGUUUCCCUCCUAAGGAGAAGAUUGCGGGUUCGAGUCCCGUAUGGGUUG as the variant, how does the “yeast fitness (ln)” value read?
A: -0.394

Q: For AUUCCUUUGGCGUAAUGGUAACGCGUCUCCCUCCUAAGGAGACGAUUGCGGGUUCGAGUCCCGUAUGGAACG, which “yeast fitness (ln)” value is on record?
A: -0.286

Q: Which “yeast fitness (ln)” value does the source give for GUUCCGUUGGCGUAAUGGUAACGCGUUUCCCUCCUAAGGAGAAGAUUGCGGGUUCGAGUCCCGUACGGAGUG here?
A: -0.256

Q: With GGUCCAUUGGCGUAAUGGUAACGCGUCUCCCUCCUAAGGAGACGAUUGCGGGUUCGAGUCCCGUACGGAUCG as the variant, how does the “yeast fitness (ln)” value read?
A: -0.261

Q: Which “yeast fitness (ln)” value does the source give for AGUCCAUUGGCGUAAUGGUAACGCGUUUCCCUCCUAAGGAGAAGACUGCGGGUUCGAGUCCCGUACGGGGUG here?
A: -0.443

Q: With ACUCCUUUGGCGUAAUGGUAACGCGUCUCCCUCCUAAGGAGAAGAUUGCGGGUUCGAGUCCCGUACGGGUCG as the variant, how does the “yeast fitness (ln)” value read?
A: -0.0237

Q: With GUUCCAUUGGCGUAAUGGUAACGCGUCUCCCUCCUAAGGAGACGACUGCGGGUUCGAGUCCCGUAUGGGAUG as the variant, how does the “yeast fitness (ln)” value read?
A: -0.51

Q: With AUUCCUUUGGCGUAAUGGUAACGCGUCUCCCUCCUAAGGAGAAGACUGCGGGUUCGAGUCCCGUACGGGAUG as the variant, how does the “yeast fitness (ln)” value read?
A: -0.186

Q: With GGUCCUUUGGCGUAAUGGUAACGCGUUUCCCUCCUAAGGAGAAGACUGCGGGUUCGAGUCCCGUAUGGGACG as the variant, how does the “yeast fitness (ln)” value read?
A: -0.275

Q: Which “yeast fitness (ln)” value does the source give for GCUCCGUUGGCGUAAUGGUAACGCGUCUCCCUCCUAAGGAGACGACUGCGGGUUCGAGUCCCGUAAGGAUCG here?
A: -0.0829

Q: For AGUCCGUUGGCGUAAUGGUAACGCGUUUCCCUCCUAAGGAGACGAUUGCGGGUUCGAGUCCCGUAUGGAUCG, which “yeast fitness (ln)” value is on record?
A: -0.214

Q: Which “yeast fitness (ln)” value does the source give for GCUCCGUUGGCGUAAUGGUAACGCGUUUCCCUCCUAAGGAGACGACUGCGGGUUCGAGUCCCGUAUGGGGUG here?
A: -0.288

Q: Which “yeast fitness (ln)” value does the source give for AGUCCAUUGGCGUAAUGGUAACGCGUCUCCCUCCUAAGGAGACGACUGCGGGUUCGAGUCCCGUACGGAACG here?
A: -0.238

Q: Which “yeast fitness (ln)” value does the source give for GCUCCUUUGGCGUAAUGGUAACGCGUCUCCCUCCUAAGGAGAAGAUUGCGGGUUCGAGUCCCGUACGGGGUG here?
A: -0.236

Q: With AUUCCGUUGGCGUAAUGGUAACGCGUUUCCCUCCUAAGGAGAAGACUGCGGGUUCGAGUCCCGUAUGGAACG as the variant, how does the “yeast fitness (ln)” value read?
A: -0.206

Q: With ACUCCUUUGGCGUAAUGGUAACGCGUCUCCCUCCUAAGGAGACGAUUGCGGGUUCGAGUCCCGUAAGGAGCG as the variant, how does the “yeast fitness (ln)” value read?
A: -0.000562

Q: For GCUCCUUUGGCGUAAUGGUAACGCGUCUCCCUCCUAAGGAGAAGAUUGCGGGUUCGAGUCCCGUAAGGGUUG, which “yeast fitness (ln)” value is on record?
A: -0.185

Q: For AGUCCAUUGGCGUAAUGGUAACGCGUCUCCCUCCUAAGGAGAAGACUGCGGGUUCGAGUCCCGUAAGGGGUG, which “yeast fitness (ln)” value is on record?
A: -0.257

Q: With GCUCCGUUGGCGUAAUGGUAACGCGUCUCCCUCCUAAGGAGACGACUGCGGGUUCGAGUCCCGUACGGAACG as the variant, how does the “yeast fitness (ln)” value read?
A: -0.0265

Q: Which “yeast fitness (ln)” value does the source give for ACUCCAUUGGCGUAAUGGUAACGCGUUUCCCUCCUAAGGAGACGAUUGCGGGUUCGAGUCCCGUAUGGGUUG here?
A: -0.555

Q: For AUUCCAUUGGCGUAAUGGUAACGCGUCUCCCUCCUAAGGAGAAGACUGCGGGUUCGAGUCCCGUAUGGAAUG, which “yeast fitness (ln)” value is on record?
A: -0.0242

Q: For GGUCCGUUGGCGUAAUGGUAACGCGUUUCCCUCCUAAGGAGACGAUUGCGGGUUCGAGUCCCGUAUGGAUUG, which “yeast fitness (ln)” value is on record?
A: -0.265

Q: Which “yeast fitness (ln)” value does the source give for GCUCCGUUGGCGUAAUGGUAACGCGUCUCCCUCCUAAGGAGAAGAUUGCGGGUUCGAGUCCCGUACGGGUUG here?
A: -0.169

Q: For GUUCCUUUGGCGUAAUGGUAACGCGUCUCCCUCCUAAGGAGACGACUGCGGGUUCGAGUCCCGUAAGGAGCG, which “yeast fitness (ln)” value is on record?
A: -0.0733

Q: Which “yeast fitness (ln)” value does the source give for GGUCCGUUGGCGUAAUGGUAACGCGUUUCCCUCCUAAGGAGAAGACUGCGGGUUCGAGUCCCGUAUGGGGUG here?
A: -0.264

Q: For GGUCCUUUGGCGUAAUGGUAACGCGUCUCCCUCCUAAGGAGAAGACUGCGGGUUCGAGUCCCGUAUGGAGUG, which “yeast fitness (ln)” value is on record?
A: -0.151

Q: With AUUCCUUUGGCGUAAUGGUAACGCGUUUCCCUCCUAAGGAGAAGACUGCGGGUUCGAGUCCCGUAAGGAUUG as the variant, how does the “yeast fitness (ln)” value read?
A: -0.369

Q: Which “yeast fitness (ln)” value does the source give for GCUCCGUUGGCGUAAUGGUAACGCGUCUCCCUCCUAAGGAGACGAUUGCGGGUUCGAGUCCCGUAUGGAUCG here?
A: -0.0497

Q: Which “yeast fitness (ln)” value does the source give for AGUCCGUUGGCGUAAUGGUAACGCGUCUCCCUCCUAAGGAGACGAUUGCGGGUUCGAGUCCCGUAUGGAACG here?
A: -0.116

Q: For GUUCCAUUGGCGUAAUGGUAACGCGUUUCCCUCCUAAGGAGAAGAUUGCGGGUUCGAGUCCCGUAUGGGUCG, which “yeast fitness (ln)” value is on record?
A: -0.196

Q: With ACUCCUUUGGCGUAAUGGUAACGCGUCUCCCUCCUAAGGAGAAGACUGCGGGUUCGAGUCCCGUACGGGUCG as the variant, how does the “yeast fitness (ln)” value read?
A: -0.152
